Screening data: PubChem BioAssay, several laboratories
697 NFkB inh – inhibitors of PMA/ionomycin-induced NF-kB reporter, 697 cells, primary screen, B-cell NF-kB inhibitor project, cell-based, luminescence, uHTS; 697 B-cell NF-kB luciferase reporter, 16 h; inhibition, % at 4 µM; hit rate 0.33% among 330,000; in the data active = inhibition above about 35%
NR2E3 ag-1 – NR2E3 agonists in two-hybrid cells, primary screen, cell-based, luminescence, CHO-S, Gal4-NCOR/VP16-NR2E3; luciferase; inhibition of corepressor binding, % at 3.98 µM; hit rate 0.35% among 360,000;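 active = inhibition above the mean of all tested compounds plus 3 SD, cut at about 70% in these data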;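 note: 0% = DMSO with NR2E3 transfected cells and 100% = cells lacking NR2E3 construct; higher means lower luciferase signal from less NR2E3 corepressor binding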
GASC-1 inh – inhibitors of GASC-1 histone demethylase, primary screen, biochemical, fluorescence, DELFIA europium. Lysine-specific demethylase 4C (Homo sapiens), Q9H3R0. GST-JMJD2C(1-420) H3K9me3 demethylation. inhibition, % at 2.35 µM. hit rate 0.069% among 330,000. AID 2099, 2009;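 active = more than half of a compound's replicate wells show inhibition beyond 50%, single wells judged on their own value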;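 note: signal counts dimethyl H3K9 product captured on neutravidin plate; 0% = median of DMSO wells and 100% = 0.3 times that DMSO median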
GalR3 antag – GalR3 antagonists in HEK293 cells, primary screen, cell-based, fluorescence readout. Galanin receptor type 3 (Homo sapiens), O60755. HEK293 GalR3-CNG cAMP membrane potential fluorescence; galR3 body fused to GalR1 C-terminus. inhibition, % at 3 µM. hit rate 0.44% among 360,000. AID 651719, 2012;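 active = inhibition above the screen-wide average plus 3 SD, cut at about 13% in these data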;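 note: forskolin and galanin both at EC90 stimulate the cells; cAMP rise reported by CNG channel membrane potential dye signal; 0% = forskolin plus galanin with DMSO and 100% = forskolin alone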
Target sequence (O60755 1-299 limits assumed): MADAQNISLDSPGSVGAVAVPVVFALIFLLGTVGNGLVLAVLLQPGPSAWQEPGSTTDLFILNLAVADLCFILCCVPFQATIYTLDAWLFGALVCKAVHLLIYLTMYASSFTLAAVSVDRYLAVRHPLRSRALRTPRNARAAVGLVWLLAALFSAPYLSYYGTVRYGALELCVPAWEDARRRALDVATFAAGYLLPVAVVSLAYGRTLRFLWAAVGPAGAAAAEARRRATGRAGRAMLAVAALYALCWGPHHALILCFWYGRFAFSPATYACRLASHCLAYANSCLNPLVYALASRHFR
NR2E3 ag-2 – inhibitors of NR2E3-RetCOR corepressor binding, primary screen, NR2E3 agonist project, biochemical, TR-FRET, GST-NR2E3, biotin-RetCOR; Photoreceptor-specific nuclear receptor (Homo sapiens), Q9Y5X4; AID 2300, 2010; inhibition of corepressor binding, % at 4.78 µM; hit rate 0.12% among 320,000; 1536-well;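 active = percent inhibition above the cutoff of mean plus 3 SD of all tested compounds, set per screening campaign, cut at about 20% in these data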;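 note: 0% = DMSO wells and 100% = biotin wells as full block of FRET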
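System: GST-tagged NR2E3 plus biotinylated RetCOR corepressor; Amount: 1.35 nM GST-tagged NR2E3 final; Dosing: single nominal compound dose of 4.8 µM; Schedule: 5 h incubation at 4 °C; Technique: TR-FRET with europium anti-GST and streptavidin-D2, 340 nm excitation; Controls: biotin wells as high control, 0.6% DMSO wells as low control.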
Jurkat NFkB inh – inhibitors of induced NF-kB luciferase reporter, primary screen, TCR NF-kB activation inhibitor project, cell-based, luminescence, uHTS; Jurkat, PMA/ionomycin-induced NF-kB luciferase reporter; hit rate 0.53% among 330,000; AID 435003, 2010; inhibition, % at 4 µM; in the data active = inhibition above about 50%
GalR3 conf – GalR3 antagonist hit confirmation, cell-based, fluorescence, triplicate. HEK293 GalR3 CNG cAMP biosensor, membrane potential fluorescence; galR3 fused to GalR1 carboxy tail; challenged with forskolin and galanin at EC90. hit rate 59% among 1,600. shares compounds with GalR3 antag. AID 652245, 2013. inhibition, % at 3 µM;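 active = inhibition above the primary screen's cutoff, the mean inhibition of all screened compounds plus 3 SD, cut at about 13% in these data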;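 note: 0% = forskolin plus galanin and 100% = forskolin alone with DMSO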
CNG parental – nonspecific cAMP agonists in parental HEK-CNG cells, counter-screen for GalR3 antagonist project, cell-based, fluorescence, high throughput; shares compounds with GalR3 antag; hit rate 10% among 1,600; AID 652268, 2013; activation, % at 3 µM; HEK293-CNG parental cells, cAMP membrane potential fluorescence; normalised: DMSO wells 0%, forskolin wells 100%; in the data active = activation above about 1.3%
* marks the source's active call; other numbers are inactive results; nt = no result shown. This is a sample that favours compounds with a hit; in the whole collection about 1.5% have one here.

SMILES	697 NFkB inh	NR2E3 ag-1	GASC-1 inh	GalR3 antag	NR2E3 ag-2	Jurkat NFkB inh	GalR3 conf	CNG parental
COc1cc([N+](=O)[O-])cc(/C=N/NC(=O)c2cncc(Br)c2)c1O	-2	-37	13	25*	0	5	38*	0
CCC(=O)N1CCCC(C)(C(=O)Nc2ccc3oc(CC)nc3c2)C1 (configuration not stated)	nt	27	nt	-6	nt	nt	nt	nt
CC1CC(C)CN(C(=O)CSCC(=O)O)C1 (configuration not stated)	16	4	0	13*	4	18	-2	0
COc1ccc(-n2cnc3c(cnn3CCC#N)c2=N)cc1	1	-8	2	6	3	-7	nt	nt
Cc1cc(NC(=O)c2ccc3sc([C@@H]4O[C@H](CO)[C@H](O)[C@H](O)[C@H]4O)nc3c2)n(C)n1	nt	-44	nt	-6	nt	nt	nt	nt
Cc1cc(C(=O)CSc2nc(N)cc(=O)[nH]2)c(C)n1CC1CCCO1 (configuration not stated)	5	-41	-6	-3	nt	1	nt	nt
N#CCc1ccc(NC(=O)c2ccc(CN3CCc4ccccc4C3)cc2)cc1	-5	8	2	30*	1	49	105*	0
Cc1ccccc1S(=O)(=O)/N=C(/c1ccccc1)N1CCOCC1	10	-9	-7	14*	6	0	7	0
COc1ccc([C@H]2/C=C\CN(Cc3ccc(N(C)C)cc3)[C@@H](C)C(=O)N2Cc2ccc(F)cc2)cc1	7	6	-2	-4	1	-3	nt	nt
COc1ccc(-c2cc(N)n(S(=O)(=O)c3c(F)c(F)c(F)c(F)c3F)n2)cc1OC	-22	38	-1	54*	0	8	60*	1
CCOc1ccc(S(=O)(=O)N2CCC(C(=O)NC3CCCC3)CC2)cc1	12	-14	9	-3	2	20	nt	nt
COC(=O)C1=C(N)Oc2cc(C)[nH]c(=O)c2C1c1ccccc1OC (configuration not stated)	9	-16	0	-5	0	-2	nt	nt
CCCn1cnnc1CNC(=O)C1CCC(=O)N(CCCc2ccccc2)C1 (configuration not stated)	8	-9	12	-7	1	1	nt	nt
COc1c(/C=C2\SC(=Nc3ccccc3Cl)NC2=O)cccc1[N+](=O)[O-]	10	-13	-18	51*	6	8	65*	1
COc1ccc(C2=NS(=O)(=O)N(C)C(C(=O)N(C)Cc3ccccc3)=C2)cc1OC	11	13	-10	15*	1	16	22*	-1
COCCN1Cc2cccc(C(=O)Nc3cc(OC)ccc3OC)c2C1=O	19	-3	3	45*	4	-7	52*	0
COc1ccc(CCNC(=O)c2nn(C)c3c2CS(=O)(=O)c2ccccc2-3)cc1OC	-26	-54	9	nt	0	-8	nt	nt
O=C(NCC1COc2ccccc2O1)c1ccc(Br)s1 (configuration not stated)	-18	-57	-12	-11	1	-10	nt	nt
COc1cccc(C(=O)Nc2ccc3nc(N4CCN(c5ncccn5)CC4)cc(C)c3c2)c1OC	-28	nt	0	nt	3	19	nt	nt
CCc1ccc(NC(=O)Cn2cc([N+](=O)[O-])nc2C)cc1	-4	-5	-7	-5	nt	-8	nt	nt
O=C(Nc1nc(-c2ccccc2)cs1)Nc1ccc(F)cc1F	-11	-19	10	-8	-4	-3	nt	nt
CC(=O)c1c(C)[nH]c(C(=O)OCc2ccccc2)c1C	-78	-74	-11	2	1	-15	nt	nt
CC(=O)OCC1OC(n2c(S)c(C#N)c(-c3ccccc3)c(C#N)c2=O)C(OC(C)=O)C(OC(C)=O)C1OC(C)=O (configuration not stated)	nt	18	nt	57*	nt	nt	87*	1
CCC(Sc1nc2n[nH]c(C)c2c(=N)n1-c1cccc(Cl)c1C)C(=O)N(CC)CC (configuration not stated)	2	-5	4	17*	6	11	71*	1
CCCNC(=O)C12CCC(C)(c3nc4cc(C)c(C)cc4nc31)C2(C)C (configuration not stated)	4	4	nt	16*	0	5	4	0
SMILES	697 NFkB inh	NR2E3 ag-1	GASC-1 inh	GalR3 antag	NR2E3 ag-2	Jurkat NFkB inh	GalR3 conf	CNG parental
O=C(CCCCCN1C(=O)c2ccccc2C1=O)Nc1ccccc1	7	-10	10	-10	1	10	nt	nt
Cc1cc(Br)c(OCc2ccc(C(=O)N/N=C/c3ccc[nH]3)cc2)c(Br)c1	0	38	5	61*	5	-4	12	0
CCS(=O)(=O)NCC(c1cccnc1)N1CCN(c2ccccc2F)CC1 (configuration not stated)	17	1	26	-3	5	14	nt	nt
O=C(c1cc(COc2ccc(F)cc2Cl)on1)N1CCC(c2ccncc2)CC1	-25	36	15	-7	-1	19	nt	nt
C[C@@H]1CC[C@]2(C(=O)O[C@@H]3O[C@H](CO)[C@@H](O)[C@H](O)[C@H]3O)CC[C@]3(C)C(=CCC4[C@@]5(C)CC[C@H](O[C@@H]6OC[C@H](O)[C@H](O[C@@H]7O[C@H](CO)[C@@H](O)[C@H](O)[C@H]7O)[C@H]6O)C(C)(C)C5CC[C@]43C)C2[C@]1(C)O (some centres not stated)	1	-9	1	0	nt	-6	nt	nt
COc1ccc(-n2ncc3c(N4CCCCC4)ncnc32)cc1	-26	40	7	nt	0	15	nt	nt
Cc1cccc(OCC(=O)Nc2cc(C)c(C)cc2O)c1	-9	3	2	-9	-1	7	nt	nt
COc1ccc(NC(=S)Nc2ccc3nc(C)c(C)nc3c2)cc1	9	1	4	-3	0	6	nt	nt
CCCCCCC1CCC(C(=O)N2CCOCC2)CC1 (configuration not stated)	9	-12	-26	-2	-1	0	nt	nt
CCCCCC(=O)NNC1CC(=O)N(c2cccc(OCC)c2)C1=O (configuration not stated)	0	-8	21	-2	1	-10	nt	nt
Cc1ccc(-c2cc([C@H]3[C@@H]4C=CCC[C@@]4(C)C(=O)N3Cc3ccccc3)ccc2F)cc1	4	3	5	-4	2	5	nt	nt
COc1ccc(C2=Nn3c(nnc3-c3ccccc3C(F)(F)F)SC2)cc1OC1CCOC1 (configuration not stated)	-12	-30	-3	15*	nt	-10	17*	0
COc1cc2c(cc1OC)C(c1ccc(C)cc1)NC(=O)C2 (configuration not stated)	-21	-18	-2	14*	nt	-16	3	0
O=C(c1cc2nc(-c3ccccc3)cc(-c3ccccc3)n2n1)N1CCCC1	27	-14	-1	-4	0	4	nt	nt
